Assay [1] relates to KB. The assay is described as follows: Cytotoxicity against human KB cells by SRB microtiter plate assay. Type of assay: functional, cell-based. Put shortly:
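KB cells grown at 37 °C, 5% CO₂, humidified, in RPMI-1640 with 25 mM HEPES, 2% (w/v) sodium bicarbonate, 10% FBS and 100 µg/mL kanamycin. Compounds were added from DMSO stocks, with final DMSO at or below 1% (v/v). IC₅₀ was interpolated from dose-response data. Each test was run in triplicate, and independent tests were repeated.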

In assay [2] the test system is DU-145. The assay is described as follows: Cytotoxicity against human DU145 cells by SRB microtiter plate assay. Type of assay: functional, cell-based. Put shortly: (§1)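 Cells were cultured at 37 °C, 5% CO₂, in RPMI-1640 with 25 mM HEPES, 2% bicarbonate, 10% FBS and kanamycin. Compounds were added from DMSO stocks, final DMSO ≤1% (v/v). IC₅₀ was interpolated from dose-response data. Each test was run in triplicate in independent experiments.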

Assay [3] is described as follows: Cytotoxicity against multidrug resistant human KB-Vin cells by SRB microtiter plate assay. Format: functional, cell-based. Put shortly:
as §1

Assay [4] deals with A549. The experiment in a line: Cytotoxicity against human A549 cells by SRB microtiter plate assay. Type of assay: functional, cell-based. Put shortly: as §1
For assay [5], the system named is ZR-75-1. The experiment in a line: Cytotoxicity against human ZR751cells by SRB microtiter plate assay. Type of assay: functional, cell-based. Put shortly:
as §1

In assay [6] the test system is A549. The assay is described as follows: Antitumor activity against human A549 xenografted SCID mouse model at 10 mg/kg, ip after 5 days. Type of assay: functional, organism-based. On the set-up: dose 10 mg/kg. Put shortly: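 Male SCID mice were inoculated s.c. on the dorsal side with 1.5 × 10⁷ A549 cells. Day 1 was when tumors reached ≥5 mm; groups of six. Dosing ip at 10 mL/kg every 4 days for six doses. Tumor size and body weight recorded every 4 days. Tumor weight = length × width² × 0.5. T/C = (Tn−T1)/(Cn−C1) × 100% against vehicle.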

Active and inactive are the calls of the source. No cut-off for these calls is given here. Where only a bound is given, the exact number is not on record here.

For `COc1ccc2c(CN3CCC(CO)CC3)cc3cc4c(cc3c2c1)OCO4` [listing 1 of 3 here], the IC50 (usually the concentration that gives 50% inhibition) in assay [1] (kb) was 240 nM; in assay [2] (du-145), 30 nM; in assay [3] it was 90 nM; in assay [4] (Homo sapiens, A549), 80 nM; in assay [5] (zr-75-1), 30 nM.

For the compound `COc1ccc2c(CNCCCCCCO)cc3cc4c(cc3c2c1)OCO4` [listing 1 of 2 here], the IC50 in assay [1] (Homo sapiens, KB) is 230 nM; in assay [2] (du-145), 70 nM; in assay [3], 160 nM; in assay [5] (Homo sapiens, ZR-75-1) it was 80 nM.

Turning to `OCC1CCN(Cc2cc3cc4c(cc3c3cc(OCc5ccccc5)ccc23)OCO4)CC1`, in assay [4] (Homo sapiens, A549), the half-inhibitory concentration (IC50) is 700 nM.

As for `COc1ccc2c3c(c4cc(OC)c(OC)cc4c2c1)C[C@H]1CCCN1C3` [(-)-ANTOFINE], the IC50 is 13 nM in assay [1] (Homo sapiens, KB); 9 nM in assay [2] (Homo sapiens, DU-145); 9 nM in assay [3] (Homo sapiens, KBVIN); 8 nM in assay [4] (Homo sapiens, A549); 8 nM in assay [5] (Homo sapiens, ZR-75-1).

As for `O=C(O)C1CCN(Cc2cc3cc4c(cc3c3cc(OCc5ccccc5)ccc23)OCO4)CC1`, the concentration for half-maximal inhibition (IC50) in assay [4] (Homo sapiens, A549) amounted to 2100 nM.

Consider `COc1ccc2c(CN3CCN(c4ccccc4Cl)CC3)cc3cc4c(cc3c2c1)OCO4`, for which, in assay [4], the outcome was inactive.

Consider `COc1ccc2c(CN3CCC[C@H]3C(=O)O)cc3cc4c(cc3c2c1)OCO4`, for which half-maximal inhibition in assay [4] (Homo sapiens, A549) (IC50) required 2100 nM.

In assay [4] (Homo sapiens, A549), `COc1ccc2c(CN3CCCC[C@H]3C(=O)O)cc3cc4c(cc3c2c1)OCO4` gave a half-maximal inhibitory concentration (IC50) of 500 nM.

Regarding `COc1ccc2c(CN3CCN(CCO)CC3)cc3cc4c(cc3c2c1)OCO4`, the IC50 in assay [1] (Homo sapiens, KB) is 500 nM; in assay [2] (Homo sapiens, DU-145) it was 250 nM; in assay [3] (Homo sapiens, KBVIN) it was 510 nM; in assay [4] (Homo sapiens, A549), 630 nM; in assay [5] (Homo sapiens, ZR-75-1) it was 230 nM.

As for `CC[C@]1(O)C[C@H]2CN(CCc3c([nH]c4ccccc34)[C@@](C(=O)OC)(c3cc4c(cc3OC)N(C=O)[C@H]3[C@@](O)(C(=O)OC)[C@H](OC(C)=O)[C@]5(CC)C=CCN6CC[C@]43[C@@H]65)C2)C1` [VINCRISTINE], the IC50 in assay [1] (Homo sapiens, KB) was 6 nM; in assay [2] (Homo sapiens, DU-145), 85 nM; in assay [3] (Homo sapiens, KBVIN), 5300 nM; in assay [4] (Homo sapiens, A549), 40 nM; in assay [5] (Homo sapiens, ZR-75-1) it was 40 nM.

`COc1ccc2c(CNCCCCCCCCCCC(=O)O)cc3cc4c(cc3c2c1)OCO4` showed an IC50 in assay [4] (Homo sapiens, A549) of 3200 nM.

`COc1ccc2c(CN3CCCC[C@H]3CO)cc3cc4c(cc3c2c1)OCO4` [listing 1 of 2 here]: the IC50 in assay [2] (du-145) stood at 90 nM; in assay [3], 90 nM; in assay [5] (zr-75-1), 80 nM.

`COc1ccc2c(CN3CCN(c4ccc(Cl)cc4)CC3)cc3cc4c(cc3c2c1)OCO4` displayed a concentration for half-maximal inhibition (IC50) in assay [4] (Homo sapiens, A549) of 65200 nM.

On to `O=C(O)[C@@H]1CCCCN1Cc1cc2cc3c(cc2c2cc(OCc4ccccc4)ccc12)OCO3`, for which the IC50 in assay [4] (Homo sapiens, A549) was found to be 3200 nM.

For `COc1cccc2c1C(=O)c1c(O)c3c(c(O)c1C2=O)C[C@@](O)(C(=O)CO)C[C@@H]3O[C@H]1C[C@H](N)[C@H](O)[C@H](C)O1` [DOXORUBICIN], the IC50 was 180 nM in assay [1] (Homo sapiens, KB); 130 nM in assay [2] (Homo sapiens, DU-145); more than 4000 nM in assay [3] (Homo sapiens, KBVIN); 180 nM in assay [4] (Homo sapiens, A549); 40 nM in assay [5] (Homo sapiens, ZR-75-1).

Take `COc1ccc2c(CN3CCC(CCO)CC3)cc3cc4c(cc3c2c1)OCO4` [listing 1 of 2 here]: the half-maximal inhibitory concentration (IC50) in assay [1] (kb) turned out to be 200 nM; in assay [2] (Homo sapiens, DU-145), 100 nM; in assay [3] it was 200 nM; in assay [4] (a549), 90 nM; in assay [5] (Homo sapiens, ZR-75-1) it was 20 nM.

For the compound `COc1ccc2c(CNCCCCC(=O)O)cc3cc4c(cc3c2c1)OCO4`, in assay [4] (Homo sapiens, A549), half-maximal inhibition (IC50) was put at 1300 nM.

With `COc1ccc2c(CNCCCCCO)cc3cc4c(cc3c2c1)OCO4`, half-maximal inhibition in assay [4] (Homo sapiens, A549) (IC50) was put at 270 nM.

In assay [4] (Homo sapiens, A549), `OC[C@@H]1CCCCN1Cc1cc2cc3c(cc2c2cc(OCc4ccccc4)ccc12)OCO3` had an IC50 of 1300 nM.

In the case of `COc1ccc2c(CN3CCC[C@@H]3C(=O)O)cc3cc4c(cc3c2c1)OCO4`, in assay [4] (Homo sapiens, A549), the half-maximal inhibitory concentration (IC50) amounted to 5200 nM.

Turning to `COc1ccc2c(CN3CCC(CO)CC3)cc3cc4c(cc3c2c1)OCO4` [listing 2 of 3 here], in assay [6], the outcome was Active.

On to `COc1ccc2c(CN3CCN(c4ccc(O)cc4)CC3)cc3cc4c(cc3c2c1)OCO4`, for which the half-maximal inhibitory concentration (IC50) was 130 nM in assay [1] (Homo sapiens, KB); 150 nM in assay [2] (Homo sapiens, DU-145); 340 nM in assay [3] (Homo sapiens, KBVIN); 220 nM in assay [4] (Homo sapiens, A549); 180 nM in assay [5] (Homo sapiens, ZR-75-1).

Turning to `COc1ccc2c(CN3CCC[C@H]3CO)cc3cc4c(cc3c2c1)OCO4`, in assay [4] (Homo sapiens, A549), the IC50 amounted to 700 nM.

Turning to `COc1ccc2c(CNCCCCCCCCCCCO)cc3cc4c(cc3c2c1)OCO4`, the IC50 in assay [4] (Homo sapiens, A549) turned out to be 2600 nM.

Turning to `COc1ccc2c(CN3CCCC[C@H]3CO)cc3cc4c(cc3c2c1)OCO4` [listing 2 of 2 here], the IC50 in assay [1] (Homo sapiens, KB) came out at 120 nM; in assay [2] (du-145), 210 nM; in assay [3] (Homo sapiens, KBVIN), 160 nM; in assay [4] (Homo sapiens, A549) it was 160 nM; in assay [5] (Homo sapiens, ZR-75-1) it was 100 nM.

Turning to `COc1ccc2c(CN3CCC(CO)CC3)cc3cc4c(cc3c2c1)OCO4` [listing 3 of 3 here], the half-maximal inhibitory concentration (IC50) in assay [1] (kb) turned out to be 70 nM; in assay [2] (Homo sapiens, DU-145) it was 50 nM; in assay [3], 40 nM; in assay [4] (a549), 70 nM; in assay [5] (Homo sapiens, ZR-75-1), 40 nM.

In turn, `COc1ccc2c(CN3CCC[C@@H]3CO)cc3cc4c(cc3c2c1)OCO4` had an IC50 in assay [4] (Homo sapiens, A549) of 1100 nM.

In the case of `COc1ccc2c(CNCCCCCCO)cc3cc4c(cc3c2c1)OCO4` [listing 2 of 2 here], the IC50 in assay [1] (kb) is 250 nM; in assay [2] (du-145), 440 nM; in assay [3], 350 nM; in assay [4] (Homo sapiens, A549), 200 nM; in assay [5] (zr-75-1), 130 nM.

For `COc1ccc2c(CN3CCC(CCO)CC3)cc3cc4c(cc3c2c1)OCO4` [listing 2 of 2 here], the IC50 in assay [1] (kb) is 420 nM; in assay [2] (du-145) it was 150 nM; in assay [3] it was 500 nM; in assay [4] (Homo sapiens, A549), 150 nM; in assay [5] (zr-75-1), 30 nM.

In assay [4] (Homo sapiens, A549), `COc1ccc2c(CN3CCN(CCOCCO)CC3)cc3cc4c(cc3c2c1)OCO4` displayed an IC50 of 57100 nM.

`COc1ccc2c(CN3CCC(C(=O)O)CC3)cc3cc4c(cc3c2c1)OCO4`: the IC50 in assay [1] (Homo sapiens, KB) was determined as 150 nM; in assay [2] (Homo sapiens, DU-145), 310 nM; in assay [3] (Homo sapiens, KBVIN), 380 nM; in assay [4] (Homo sapiens, A549), 230 nM; in assay [5] (Homo sapiens, ZR-75-1) it was 250 nM.

Consider `COc1ccc2c(CNCCCCCC(=O)O)cc3cc4c(cc3c2c1)OCO4`, for which the IC50 in assay [1] (Homo sapiens, KB) was found to be 330 nM; in assay [2] (Homo sapiens, DU-145), 670 nM; in assay [3] (Homo sapiens, KBVIN), 830 nM; in assay [4] (Homo sapiens, A549), 800 nM; in assay [5] (Homo sapiens, ZR-75-1), 540 nM.

In the case of `COc1cc([C@@H]2c3cc4c(cc3[C@@H](O[C@@H]3O[C@@H]5CO[C@@H](C)O[C@H]5[C@H](O)[C@H]3O)[C@H]3COC(=O)[C@H]23)OCO4)cc(OC)c1O` [ETOPOSIDE], the 50% inhibitory concentration (IC50) in assay [1] (Homo sapiens, KB) was 4800 nM; in assay [2] (Homo sapiens, DU-145), 2400 nM; in assay [3] (Homo sapiens, KBVIN), more than 10000 nM; in assay [4] (Homo sapiens, A549) it was 1400 nM; in assay [5] (Homo sapiens, ZR-75-1), 3100 nM.

Regarding `CC[C@H]1CN2CCc3cc(OC)c(OC)cc3[C@@H]2C[C@@H]1C[C@H]1NCCc2cc(OC)c(OC)cc21` [EMETINE], the IC50 was 40 nM in assay [1] (Homo sapiens, KB); 60 nM in assay [2] (Homo sapiens, DU-145); more than 2000 nM in assay [3] (Homo sapiens, KBVIN); 40 nM in assay [4] (Homo sapiens, A549); 100 nM in assay [5] (Homo sapiens, ZR-75-1).

(Values after ChEMBL document CHEMBL1145456, “Antitumor agents 253. Design, synthesis, and antitumor evaluation of novel 9-substituted phenanthrene-based tylophorine derivatives as potential anticancer agents” (J Med Chem, 2007).)
